Most compounds without a hit are left out; they make up all but 3.3% or so of the library.
SIAE primary: human SIAE inhibitors, primary screen, biochemical, fluorescence polarization, FP-Rh probe, 1536-well HTS. AID 1053197, 2014. SIAE FP-Rh probe binding. 370,000 compounds, 0.69% hits. inhibition, % at 9.66 µM;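 active = inhibition above a cutoff: mean of compounds within the control limits plus 3 SD of those, cut at about 17% in these data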;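 also: 0% = plate median of compound wells and 100% = probe without SIAE protein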
MBD2 DNA inh: inhibitors of MBD2 binding to methylated DNA, primary screen, biochemical, TR-FRET, DNA-binding domain, human; 370,000 compounds, 0.31% hits; Methyl-CpG-binding domain protein 2 (Homo sapiens), Q9UBB5; AID 686964, 2013; inhibition, % at 4.4 µM; MBD2 binding to methylated oligonucleotide; in the data active = inhibition above about 13%
UHRF1 MBD2 ctr: UHRF1 methylated DNA binding inhibitors, primary screen, counter-screen for MBD2 inhibitor project, biochemical, TR-FRET, human UHRF1, single concentration. AID 687016, 2013. E3 ubiquitin-protein ligase UHRF1 (Homo sapiens), Q96T88. 370,000 compounds, 0.75% hits. inhibition, % at 4.4 µM. UHRF1 binding to methylated oligo; in the data active = inhibition above about 21%;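 also: UHRF1 SRA domain binding a hemimethylated CpG hairpin DNA probe; 0% = median of test compound wells and 100% = reference inhibitor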
PRMT1 inh: PRMT1 methyltransferase inhibitors, primary screen, biochemical, fluorescence polarization. inhibition, % at 2.79 µM. AID 652257, 2013. 370,000 compounds, 1.3% hits. recombinant PRMT1, activity-based probe fluorescence polarization;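 active = inhibition above about 21% made by adding two undisclosed values, limit read from the data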
LEDGF integ inh: blockers of LEDGF/p75-dependent integrase strand transfer – biochemical, TR-FRET, high throughput, primary screen | TR-FRET IN-LEDGF/p75 DNA integration, Eu/Cy5 | inhibition, % at 3.7 µM | 370,000 compounds, 0.64% hits;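 active = inhibition above the screen-wide mean plus 3 SD, cut at about 13% in these data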;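 also: signal is the Cy5 over europium emission ratio at 671 and 618 nm; 0% = plate median of compound wells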
TDP2 inh: human TDP2 enzyme inhibitors, primary screen, biochemical, epi absorbance, recombinant enzyme. 370,000 compounds, 0.34% hits. T5PNP hydrolysis, p-nitrophenol absorbance 415 nm. Tyrosyl-DNA phosphodiesterase 2 (Homo sapiens), O95551. AID 720702, 2013. inhibition, % at 12.8 µM;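 active = inhibition above the mean of all tested compounds plus 3 SD, set per campaign, cut at about 25% in these data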;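 also: 0% = DMSO with enzyme and 100% = buffer with substrate but no TDP2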
Target sequence (O95551 whole entry, looked up): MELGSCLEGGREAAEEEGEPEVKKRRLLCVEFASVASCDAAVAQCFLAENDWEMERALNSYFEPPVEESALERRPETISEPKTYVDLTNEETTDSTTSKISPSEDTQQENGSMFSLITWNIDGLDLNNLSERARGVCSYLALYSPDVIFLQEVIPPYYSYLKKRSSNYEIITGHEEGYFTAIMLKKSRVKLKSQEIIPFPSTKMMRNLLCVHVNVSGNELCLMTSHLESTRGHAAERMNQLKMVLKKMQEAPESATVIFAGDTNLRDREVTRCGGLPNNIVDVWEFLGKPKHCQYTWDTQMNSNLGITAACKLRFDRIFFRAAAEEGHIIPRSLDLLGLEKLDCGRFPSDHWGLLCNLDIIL
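Evaluation: % inhibition relative to enzyme-containing and enzyme-free wells. Material: recombinant human TDP2. Benchmarks: enzyme-free and DMSO wells. Timing: enzyme reaction with compound for 2 h at 37 °C. Compound dosing: 12.8 µM only. Measured by: p-Nitrophenol epi absorbance. Reagent: T5PNP substrate at 5 mM, a TopII-DNA adduct mimic. Replication: single well per compound.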
Numbers without * were called inactive.

SMILES	SIAE primary	MBD2 DNA inh	UHRF1 MBD2 ctr	PRMT1 inh	LEDGF integ inh	TDP2 inh
Cc1cc(Cl)ccc1OC(C)C(=O)Nc1ccccc1N1CCOCC1 (stereo not given)	-3	12	21*	2	10	4
COc1cc(C(=O)N2CCN(C(=O)CC(C)C)CC2)cc(OC)c1OC	-9	9	31*	3	-3	0
OC(c1ccccc1)(c1ccccc1)C1CCN(CCCNc2ccc(C(F)(F)F)cc2)CC1	-1	-5	4	-7	6	-2
COc1cccc(C(=O)Nc2ccc(C(=O)NCC3COc4ccccc4O3)cc2)c1 (stereo not given)	-7	1	1	4	-2	0
O=C(NCc1ccccc1)c1ccc(CO)cc1	-6	0	2	-1	-5	-4
CC(C)Oc1ccc(Oc2ccc(C#C[C@H](C)N3C(=O)c4ccccc4C3=O)cc2)cn1	0	3	13	-1	0	-1
Cc1ccc(NC(=O)Cn2nnc(-c3ccccc3F)n2)cc1C	5	0	1	17	-3	-1
Cc1ccc([N+](=O)[O-])cc1NC(=O)c1cccnc1	-1	5	39*	4	-5	-14
COc1ccc(OC)c(C2C(C#N)=C(N)Oc3cc(C)[nH]c(=O)c32)c1 (stereo not given)	-1	0	1	0	-1	-3
COc1ccc(/C=N/NC(=O)c2ccncc2)cc1CN1CCN(c2ccc(F)cc2)CC1	-2	-3	-1	2	-5	-8
CCN(CC)c1ccc(N=Cc2ccccc2[N+](=O)[O-])cc1	12	-9	-4	20	15*	10
COc1ccc2c(c1)CCCN2C(=O)C1CCCN(S(=O)(=O)c2cc(OC)ccc2OC)C1 (stereo not given)	-1	-6	-2	0	1	-3
Cc1ccc(C)c(NC(=O)CN2C(=O)NC(C)(c3ccc4c(c3)OCCO4)C2=O)c1 (stereo not given)	-4	-5	70*	-2	-1	-11
O=C(c1cccs1)n1ccc2ccc(-c3ccc4ccn(C(=O)c5cccs5)c4c3)cc21	-15	-1	-1	-6	-1	3
Cc1ccc(NC(=O)C2CCN(S(=O)(=O)c3ccc4c(c3)OCCCO4)CC2)nc1	0	5	34*	-6	-1	3
COC(=O)[C@H](C)NC(=O)c1cc2c(cn1)[nH]c1ccccc12	0	4	0	9	-1	5
Cc1csc(NC(=O)c2ccc(COc3ccc(Cl)c(Cl)c3)o2)n1	-7	0	-1	2	-3	-1
CC(CCN1CCC(C(O)(c2ccccc2)c2ccccc2)CC1)Oc1cc(F)cc(C#N)c1 (stereo not given)	-3	-6	2	-5	9	-22
COc1cc([N+](=O)[O-])c(OC)cc1Nc1ccccc1C(=O)O	-3	-9	16	1	-2	4
CC(C)(C)c1ccc(-c2nnc(SCC(=O)Nc3ccc(S(=O)(=O)Nc4nccs4)cc3)n2Cc2ccco2)cc1	-29	-1	1	22*	1	-5
Cc1ccc2nc(SCC(=O)Nc3ccc4[nH]c(=O)[nH]c4c3)[nH]c2c1	2	-1	2	4	-6	-5
Cc1cc(C)c(OCCCCN(C)C)c(Br)c1	-1	1	0	3	-3	-1
c1ccc(CCNc2nc(-c3cccnc3)cs2)cc1	3	-4	49*	-2	-1	-2
COC(=O)c1ccc2nc(-c3ccc(C)cc3)c(Cc3ccc(C)cc3)n2c1	1	-1	21*	3	3	-4
Cc1ccc(NC(=O)CC2SC(=NCC3CCCO3)NC2=O)cc1Cl (stereo not given)	-2	2	1	3	-2	-5
SMILES	SIAE primary	MBD2 DNA inh	UHRF1 MBD2 ctr	PRMT1 inh	LEDGF integ inh	TDP2 inh
O=C(Nc1cccc2nsnc12)c1cccnc1	4	1	55*	3	-4	0
O=C(NNC(=O)c1cccs1)c1ccc([N+](=O)[O-])cc1	-5	-1	21*	-2	3	-15
O=S(=O)(N=C1C=CC(=NS(=O)(=O)c2ccccc2)c2ccccc21)c1ccccc1	4	-8	5	17	9	7
COC(=O)C1CN(CC(C)C)CCS(=O)(=O)N1Cc1ccc(C(F)(F)F)cc1 (stereo not given)	15	2	-1	2	6	-10
NC(=O)c1ncn([C@@H]2O[C@H](C(=O)N[C@H](Cc3ccccc3)C(=O)N3CCN(c4ccc(Cl)cn4)CC3)[C@@H](O)[C@H]2O)n1	2	3	-3	11	3	4
O=C(O)c1ccc(-c2ccc(/C=C3\NC(=O)N(Cc4ccc(Cl)cc4)C3=O)o2)cc1Cl	-24	22*	77*	43*	29*	3
Cc1ccc2nc(-c3ccccc3)cn2c1	0	1	4	0	3	-13
O=S1(=O)c2ccc(N3CC[C@@H](O)C3)cc2OCCCN1C1CC1	6	2	5	-2	0	-3
Nn1c(SCc2ccc(Br)cc2)nnc1-c1n[nH]c2c1CCC2	-3	0	0	-2	3	0
CC(=O)c1ccc(OCc2cn(CC(=O)c3ccc(O)cc3)nn2)cc1	0	4	21*	1	4	2
CC(NC(=O)CSc1nc2c(c(C(F)(F)F)n1)CCc1ccccc1-2)c1ccccc1 (stereo not given)	0	2	-14	-4	-1	8
CCc1ccc2nc3nc(C)cc(C)c3c(N)c2c1	-2	3	22*	-3	0	-4
O=C1CN(C(=O)CNCc2ccc(Cl)cc2)c2ccccc2N1	3	2	62*	4	-1	5
COc1ccc(NC2=C(C(C)=O)C(c3ccccc3)C(C(C)=O)C(C)(O)C2)cc1 (stereo not given)	7	1	61*	-1	-3	0

Assay outcomes: PubChem BioAssay, The Scripps Research Institute Molecular Screening Center
